From ChEMBL document CHEMBL5653613 (Mol Cancer Ther, 2013) come the findings set out here.

Calls of active or inactive are those of the source. The calls are words filed in the database; no cut-off is given here.

Assay [1] has as its system T47D. In words: Induction of polyploidy in human T47D cells assessed as cells with 4N chromosome contents at 5 uM incubated for 24 hrs by PI staining based flow cytometry (reference value: 35). It counts as functional. (Flow cytometry measures light scatter and fluorescence of single cells or particles in a stream.)
Assay [2] relates to T47D. In words: Induction of apoptosis in human T47D cells assessed as early cells at 5 umol/L incubated for 3 days by Annexin V/PI staining based flow cytometry (reference value: 0.8 %). It counts as functional. To be noted: dose 5 µmol/L; time 3 day; at 5 µM.
Assay [3] concerns T47D. In words: Disruption of microtubule dynamics in human T47D cells assessed as formation of multipolar spindles at 5 umol/L incubated upto 72 hrs by immunofluorescence staining based analysis. It counts as functional, cell-based. To be noted: dose 5.0 µmol/L. The method in brief:
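T-47D cells (1 × 10^6/dish) in RPMI-1640 with 5% FBS were treated with or without 5 µmol/L for 24, 48 and 72 h. Cells were fixed in cold acetone and stained with mouse anti-α-tubulin or anti-γ-tubulin, then an FITC anti-mouse IgG secondary, plus DAPI. Fluorescence microscopy, 200× magnification.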

Assay [4] relates to ZR-75-1. Kind of assay: Induction of polyploidy in human ZR-75-1 cells assessed as cells with 4N chromosome contents at 5 uM incubated for 24 hrs by PI staining based flow cytometry (reference value: 35). It counts as functional.
The subject of assay [5] is MCF7. Kind of assay: Induction of apoptosis in human MCF7 cells assessed as viable cells at 5 umol/L incubated for 3 days by Annexin V/PI staining based flow cytometry (reference value: 98.1 %). The class given is functional. The settings on record: MCF7, 72 h, dose 5 µmol/L, time 3 day, read-out: Activity.
In assay [6] the test system is ZR-75-1. In words: Induction of polyploidy in human ZR-75-1 cells assessed as cells with 8N chromosome contents at 5 uM incubated for 24 hrs by PI staining based flow cytometry (reference value: 0). It counts as functional.
Assay [7] concerns MCF7. In words: Induction of polyploidy in human MCF7 cells assessed as cells with 2N chromosome contents at 5 uM incubated for 72 hrs by PI staining based flow cytometry (reference value: 52). The class given is functional.
Assay [8] relates to MCF7. In words: Induction of polyploidy in human MCF7 cells assessed as cells with 16N chromosome contents at 5 uM incubated for 24 hrs by PI staining based flow cytometry (reference value: 0). It counts as functional.
The test system of assay [9] is MCF7. Kind of assay: Induction of polyploidy in human MCF7 cells at 5 to 10 umol/L incubated for 72 hrs by microscopic analysis relative to control. To be noted: dose 5-10 µmol/L, at 5 to 10 µM. It counts as functional. A digest of the protocol:
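Cells stained with Hema-3 and photographed under a light microscope with CCD camera. Polyploid cells scored as percent of the population.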

Assay [10] relates to MCF7. In words: Induction of apoptosis in human MCF7 cells assessed as rate of apoptotic cell death at 5 umol/L by annexin V/PI staining based flow cytometry relative to control. It counts as functional. The settings on record: dose 5 µmol/L; at 5 µM.
The test system of assay [11] is T47D. In words: Induction of polyploidy in human T47D cells assessed as cells with 2N chromosome contents at 5 uM incubated for 48 hrs by PI staining based flow cytometry (reference value: 48). The class given is functional.
Assay [12] relates to ZR-75-1. In words: Induction of polyploidy in human ZR-75-1 cells assessed as cells with 16N chromosome contents at 5 uM incubated for 48 hrs by PI staining based flow cytometry (reference value: 0). It counts as functional.
The subject of assay [13] is ZR-75-1. In words: Induction of apoptosis in human ZR-75-1 cells assessed as viable cells at 5 umol/L incubated for 3 days by Annexin V/PI staining based flow cytometry (reference value: 95 %). To be noted: ZR-75-1, 72 h, dose 5 µmol/L, time 3 day, read-out: Activity. It counts as functional.
In assay [14] the test system is ZR-75-1. Kind of assay: Induction of apoptosis in human ZR-75-1 cells assessed as rate of apoptotic cell death at 5 umol/L by annexin V/PI staining based flow cytometry relative to control. The settings on record: dose 5 µmol/L; at 5 µM. The class given is functional.
In assay [15] the test system is T47D. In words: Induction of polyploidy in human T47D cells with RON-/- at 5 umol/L incubated for 72 hrs followed by media replacement without compound measured upto 10 days by microscopic analysis. It counts as functional, cell-based. To be noted: dose 5.0 µmol/L.
For assay [16], the system named is T47D. Kind of assay: Induction of polyploidy in human T47D cells assessed as cells with 16N chromosome contents at 5 uM incubated for 24 hrs by PI staining based flow cytometry (reference value: 0). The class given is functional.
In assay [17] the test system is T47D. In words: Induction of apoptosis in human T47D cells assessed as viable cells at 5 umol/L incubated for 3 days by Annexin V/PI staining based flow cytometry (reference value: 95.7 %). It counts as functional. The settings on record: 72 h, dose 5 µmol/L, time 3 day, read-out: Activity.

With `CCOc1ccn(-c2ccc(F)cc2)c(=O)c1C(=O)Nc1ccc(Oc2ccnc(N)c2Cl)c(F)c1` [BMS-777607], the Activity came out at 20 in the assay on T47D [1]; 2.2% in the assay on T47D [2]; 45.5 in the assay on ZR-75-1 [4]; 14 in the assay with ZR-75-1 [6]; 12 in the assay on MCF7 [7]; 0 in the assay with MCF7 [8]. Also, the Activity in the assay on MCF7 [9] was 36%; with MCF7 [10], 2.2%; with T47D [11], 7.4; in the assay with ZR-75-1 [12], 32; with ZR-75-1 [14] it was 9.7%; with T47D [16], 10. Moreover, the result in the assay on T47D [3] and in the assay on T47D [15] was Active. Besides, the viability at 5 µM in the assay on MCF7 [5] came out at 97.3%; with ZR-75-1 [13] it was 88.5%; in the assay with T47D [17] it was 87.3%.
